Assay results of several laboratories.
Protocols differ between the studies behind these lines.
TMEM97: Sigma intracellular receptor 2 (TMEM97, Homo sapiens, UniProt Q5BJF2)
SIGMAR1: Sigma non-opioid intracellular receptor 1 (SIGMAR1, Cavia porcellus, UniProt Q60492)
lecB: Fucose-binding lectin PA-IIL (lecB, Pseudomonas aeruginosa, UniProt Q9HYN5)
CHRM3: Muscarinic acetylcholine receptor M3 (CHRM3, Homo sapiens, UniProt P20309)

| SMILES | target | observed | mode | technique | notes | Ki |
| --- | --- | --- | --- | --- | --- | --- |
| COCCCN1CCN(c2ccccc2OC)CC1 | Alpha-1D adrenergic receptor (ADRA1D, Homo sapiens, UniProt P25100) | cell-free assay | – | – | – | 0.17 µM |
| COc1cc2c(cc1OC)CN(CCc1ccc(NC(=O)c3cccc4c(=O)c5cccc(OC)c5[nH]c34)cc1)CC2 | TMEM97 | ligand displacement | – | radioligand | – | 0.077 µM |
| NC1C(O)C(O)C(O)C1O (stereo not drawn) | Alpha-mannosidase 2 (Drosophila melanogaster, UniProt Q24451) | enzyme activity | inhibitor | fluorescence | – | 100 µM |
| CN(C)CCCN1c2ccccc2CCc2ccc(Cl)cc21 | TMEM97 | ligand displacement | – | radioligand | – | 0.2 µM |
| Cn1cc(-c2cccc(N3CCc4c(sc5c4CC(C)(C)C5)C3=O)c2CO)cc(Nc2ccncn2)c1=O | Ephrin type-A receptor 7 (EPHA7, Homo sapiens, UniProt Q15375) | cell-free assay | – | – | – | 0.548 µM |
| Cc1ncc(C)n2nc(/C=C/c3nc(N4CCCC4)cc(N4CCOCC4)n3)nc12 | cAMP and cAMP-inhibited cGMP 3',5'-cyclic phosphodiesterase 10A (Pde10a, Rattus norvegicus, UniProt Q9QYJ6) | enzyme activity | inhibitor | TR-FRET | – | 0.00059 µM |
| CC1=NC2(CCN(C)CC2)C(=O)N(c2c(C)cccc2C)C1=O | SIGMAR1 | cell-free assay | – | – | – | 0.008 µM |
| CN1[C@@H]2CC[C@H]1C[C@@H](OC(c1ccccc1)c1ccccc1)C2 | TMEM97 | ligand displacement | – | radioligand | – | 0.0637 µM |
| C[C@H](N)Cn1ncc2ccc3c(c21)CCCO3 | 5-hydroxytryptamine receptor 1B (Htr1b, Rattus norvegicus, UniProt P28564) | ligand displacement | – | radioligand | – | 5.57 µM |
| CCN(CC)CCO[C@H]1CC[C@@]2(C)C(=CC[C@@H]3[C@@H]2CC[C@]2(C)C(=O)CC[C@@H]32)C1 | TMEM97 | ligand displacement | – | radioligand | – | 0.0193 µM |
| CC(C)[C@]1(O)[C@H](O)[C@@H]2O[C@]23[C@]2(O[C@H]2C[C@H]2C4=C(CC[C@@]23C)C(=O)OC4)[C@@H]1O | dCTP pyrophosphatase 1 (Homo sapiens, UniProt Q9H773) | enzyme activity | inhibitor | – | – | 85 µM |
| CC(C)C[C@H](NC(=O)CNC(=O)[C@H](C)NC(=O)c1ccc(S(=O)(=O)NC[C@H]2O[C@@H](C)[C@@H](O)[C@@H](O)[C@@H]2O)cc1)C(=O)N[C@@H](C)C(=O)NC[C@@H]1CCN(c2cc3c(cc2F)c(=O)c(C(=O)O)cn3C2CC2)C1 | lecB | ligand displacement | – | FP | – | 1.76 µM |
| CN1CCN(C2=Nc3ccccc3Oc3ccc(Cl)cc32)CC1 | TMEM97 | ligand displacement | – | radioligand | – | 3.46 µM |
| c1cc(N2CCNCC2)c2cc[nH]c2c1 | CHRM3 | ligand displacement | – | radioligand | cell membranes | > 31.6 µM |
| CC(C)[C@@H](Nc1nc(Cl)nc2c1ncn2[C@H]1[C@H](O)[C@H](O)[C@]2(CN=[N+]=[N-])C[C@H]12)C1CC1 | Alpha-2B adrenergic receptor (ADRA2B, Homo sapiens, UniProt P18089) | ligand displacement | – | radioligand | – | > 7.3 µM |
| Cc1cc(N2CCNCC2)nc2ccccc12 | CHRM3 | ligand displacement | – | radioligand | cell membranes | 31.6 µM |
| CC(C)C[C@H](NC(=O)CNC(=O)[C@H](C)NC(=O)c1ccc(S(=O)(=O)NC[C@H]2O[C@@H](C)[C@@H](O)[C@@H](O)[C@@H]2O)cc1)C(=O)N[C@@H](C)C(=O)N1CCN(c2cc3c(cc2F)c(=O)c(C(=O)O)cn3C2CC2)CC1 | lecB | ligand displacement | – | FP | – | 1.92 µM |
| CCN(CC)CCNC(=O)c1ccc(F)cc1 | SIGMAR1 | ligand displacement | – | radioligand | cell membranes | 8.9 µM |
